27 molecules from the M2OR odorant receptor database can be followed below.

Each structure is given as a SMILES string.

Conditions in all cases: stereoisomer not certain
The target in one experiment is T1, Or5p57 (Mus musculus) (UniProt Q8VEZ0).
T1 sequence (whole entry): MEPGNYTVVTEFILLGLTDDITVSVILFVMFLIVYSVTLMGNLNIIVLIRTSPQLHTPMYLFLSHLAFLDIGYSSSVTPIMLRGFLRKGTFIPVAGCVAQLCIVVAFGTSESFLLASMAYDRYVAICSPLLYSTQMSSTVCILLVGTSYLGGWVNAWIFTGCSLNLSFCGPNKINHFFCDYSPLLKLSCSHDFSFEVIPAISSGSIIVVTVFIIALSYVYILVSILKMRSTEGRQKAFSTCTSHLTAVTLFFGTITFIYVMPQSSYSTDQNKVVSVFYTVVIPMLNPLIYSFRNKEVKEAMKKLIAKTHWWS
The procedure, abridged:
(§1)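 Each receptor–molecule pair is labelled responsive or non-responsive (inactive) according to whether the original authors judged the measured signal statistically different from baseline. The data were taken from the main text and supplementary material of published papers and checked for typos and inconsistencies. Assay methods differed by source, with transient luciferase assays in mammalian cell lines being common.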

For a further experiment, the target named is T2, Or5p80 (Mus musculus) (UniProt Q8VG42).
T2 sequence (whole entry): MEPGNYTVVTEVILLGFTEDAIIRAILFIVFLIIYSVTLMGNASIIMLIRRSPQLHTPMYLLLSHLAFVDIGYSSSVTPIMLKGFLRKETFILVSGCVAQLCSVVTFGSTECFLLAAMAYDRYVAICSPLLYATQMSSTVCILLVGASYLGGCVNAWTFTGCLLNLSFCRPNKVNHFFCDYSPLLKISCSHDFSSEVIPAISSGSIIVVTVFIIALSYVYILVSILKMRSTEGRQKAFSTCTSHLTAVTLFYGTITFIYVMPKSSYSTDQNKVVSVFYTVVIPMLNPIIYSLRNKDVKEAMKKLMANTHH
The procedure, abridged:
as §1

A further experiment has as its target T3, Or7a40 (Mus musculus) (UniProt Q9JHB2).
T3 sequence (whole entry): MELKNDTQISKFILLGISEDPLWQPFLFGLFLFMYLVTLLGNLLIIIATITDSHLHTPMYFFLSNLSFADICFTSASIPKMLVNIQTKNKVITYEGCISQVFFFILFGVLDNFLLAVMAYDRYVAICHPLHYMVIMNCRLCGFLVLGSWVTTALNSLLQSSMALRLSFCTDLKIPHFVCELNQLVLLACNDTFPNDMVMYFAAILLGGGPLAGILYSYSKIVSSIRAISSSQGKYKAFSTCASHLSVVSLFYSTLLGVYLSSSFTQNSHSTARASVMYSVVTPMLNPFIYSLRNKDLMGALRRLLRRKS
The procedure, abridged: as §1
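Also: active if original authors judged signal statistically different from baseline.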

For `CCCCCCCC(=O)[O-].[H+]`, the “odorant receptor agonist call” value with Or5p57 (Mus musculus), with Or5p80 (Mus musculus) and with Or7a40 (Mus musculus) was “inactive” throughout.
In the case of `O=C(O)CCCCBr`, in the experiment with Or5p57 (Mus musculus), the “odorant receptor agonist call” value is “inactive”.
On to `CCCCCCCCCO`, for which the “odorant receptor agonist call” value with Or5p57 (Mus musculus), with Or5p80 (Mus musculus) and with Or7a40 (Mus musculus) was “inactive” in each case.
Consider `O=C(O)CCCCCC(=O)O`, for which the “odorant receptor agonist call” value with Or5p57 (Mus musculus) was “inactive”.
Take `CCCCCOC(=O)CCCCC`: the “odorant receptor agonist call” value with Or5p80 (Mus musculus) and with Or7a40 (Mus musculus) was “inactive” throughout.
With `CCCCC(=O)O`, the “odorant receptor agonist call” value in the experiment with Or5p57 (Mus musculus), with Or5p80 (Mus musculus) and with Or7a40 (Mus musculus) was “inactive” throughout.
For `CCC(C(=O)O)c1ccccc1` (stereo unspecified), the “odorant receptor agonist call” value in the experiment with Or5p80 (Mus musculus) and in the experiment with Or7a40 (Mus musculus) was “inactive” in each case.
For `CC(C)=CCCC(C)CCO` (stereo unspecified), the “odorant receptor agonist call” value in the experiment with Or5p80 (Mus musculus) and in the experiment with Or7a40 (Mus musculus) was “inactive” in each case.
With `O=C([O-])CCCCCCCC(=O)[O-].[H+].[H+]`, the “odorant receptor agonist call” value with Or5p57 (Mus musculus) was “inactive”.
Regarding `CCCCCCCCO`, the “odorant receptor agonist call” value in the experiment with Or5p57 (Mus musculus), in the experiment with Or5p80 (Mus musculus) and with Or7a40 (Mus musculus) was “inactive” throughout.
Consider `O=C(c1ccccc1)c1ccccc1`, for which the “odorant receptor agonist call” value in the experiment with Or5p80 (Mus musculus) and with Or7a40 (Mus musculus) was “inactive” each time.
For `CC12CCC(CC1=O)C2(C)C` (stereo unspecified), the “odorant receptor agonist call” value with Or5p80 (Mus musculus) and with Or7a40 (Mus musculus) was “inactive” throughout.
For the molecule `O=C([O-])CCCCCCC(=O)[O-].[H+].[H+]`, in the experiment with Or5p57 (Mus musculus), the “odorant receptor agonist call” value was “inactive”.
In the case of `CCCCCCCO`, in the experiment with Or5p57 (Mus musculus), the “odorant receptor agonist call” value was “active”. Moreover, the “odorant receptor agonist call” value in the experiment with Or5p80 (Mus musculus) and in the experiment with Or7a40 (Mus musculus) was “inactive” throughout.
Turning to `CCCCCCCCCCO`, the “odorant receptor agonist call” value with Or5p80 (Mus musculus) and with Or7a40 (Mus musculus) was “inactive” in each case.
On to `CCCCCCCCC(=O)O`, for which the “odorant receptor agonist call” value with Or5p57 (Mus musculus), in the experiment with Or5p80 (Mus musculus) and with Or7a40 (Mus musculus) was “inactive” in each case.
Turning to `O=C([O-])CCCCC(=O)[O-].[H+].[H+]`, the “odorant receptor agonist call” value with Or5p57 (Mus musculus) was “inactive”.
Turning to `O=C(O)CCCCCBr`, in the experiment with Or5p57 (Mus musculus), the “odorant receptor agonist call” value is “inactive”.
Turning to `CCCCCC1=C(C)CCC1=O`, the “odorant receptor agonist call” value with Or5p80 (Mus musculus) is “inactive”. Also, the “odorant receptor agonist call” value with Or7a40 (Mus musculus) is “active”.
For `CCCCCC(=O)CC` the same measures were “inactive” and “inactive”.
Turning to `CCCCCO`, the “odorant receptor agonist call” value with Or5p57 (Mus musculus), with Or5p80 (Mus musculus) and with Or7a40 (Mus musculus) was “inactive” throughout.
Regarding `CC(=O)Oc1ccccc1`, the “odorant receptor agonist call” value with Or5p80 (Mus musculus) and in the experiment with Or7a40 (Mus musculus) was “inactive” throughout.
As to `O=C(O)CCCBr`, in the experiment with Or5p57 (Mus musculus), the “odorant receptor agonist call” value was “inactive”.
Turning to `CCCCCCC(=O)[O-].[H+]`, the “odorant receptor agonist call” value with Or5p57 (Mus musculus), with Or5p80 (Mus musculus) and in the experiment with Or7a40 (Mus musculus) was “inactive” throughout.
On to `CCCCCCCC(C)=O`, for which the “odorant receptor agonist call” value with Or5p80 (Mus musculus) and with Or7a40 (Mus musculus) was “inactive” each time.
On to `CCCCCCO`, for which the “odorant receptor agonist call” value with Or5p57 (Mus musculus) is “active”. Moreover, the “odorant receptor agonist call” value with Or5p80 (Mus musculus) and with Or7a40 (Mus musculus) was “inactive” throughout.
Take `CCOC(=O)C(C)C`: the “odorant receptor agonist call” value in the experiment with Or5p80 (Mus musculus) and with Or7a40 (Mus musculus) was “inactive” throughout.
